Tested on: MS2 coat protein
Assay: apparent Kd, MS2 coat protein; higher = weaker binding; RNA-MaP array; FMN 200 µM where present
Summary of the method: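 Designs were transcribed by stalled E. coli RNA polymerase on Illumina sequencing-chip clusters. They were titrated with SNAP-549-labelled MS2 coat protein from 0.7 or 1.5 nM, doubling to 3 µM, without and then with constant ligand. Buffer: 100 mM Tris-HCl pH 7.5, 80 mM KCl, 4 mM MgCl2, BSA, DTT, yeast tRNA, Tween-20. Green signal was normalised to red-channel RNA signal and control-cluster median Fmax. Apparent Kd is the median of filtered per-cluster binding-curve fits.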

[1] = designed as: OFF switch for flavin mononucleotide, no ligand
[2] = ligand present: flavin mononucleotide, designed as: OFF switch for flavin mononucleotide
[3] = designed as: ON switch for flavin mononucleotide, no ligand
[4] = ligand present: flavin mononucleotide, designed as: ON switch for flavin mononucleotide

Sequence | apparent Kd [1] | apparent Kd [2] | apparent Kd [3] | apparent Kd [4]
GCAUGUUAUGUCAGGAUAUACCUAUGGAUACAUAGGUAGAAGGGACAUGAGGAUCACCCAUGUCCUAACCAUGC | 11.8 nM | 15.1 nM | – | –
AAAACACAUGAGGAUCACCCAUGUAUCUGGACCAUAGGAUAUCCGCACCCACUAGGGCGUGGAGAAGGGUGAGCCC | – | – | 170 nM | 194 nM
UUAAAUCAUGUAGGAUAUGCAUGGCGAAGCUACGCAGAAGGACAUGAGGAUCACCCAUGUGCUAGCGACAGAGAACUGUUGCAA | 56.9 nM | 311 nM | – | –
CCACCAAUCGAGAAGGGCCCAUGUGCUACAUCGGCAGGAUAUCGACAUGAGGAUCACCCAUGUUGGCGAUCCUUUUUGGCGGAC | 176 nM | 35.9 nM | – | –
AACAUGUCAGGAUAUGUGACAUGGCUCUUCGGAGCAAGAUCACAGAAGGGACAUGAGGAUCACCCAUGUCGAUC | 38.7 nM | 156 nM | – | –
GCACGACAUGUAGGAUAUCGAGCGCCGGGCGCUCGAGAAGGACAUGAGGAUCACCCAUGUAUUCUGAGUGACCGAGGUCGUGCA | 53.9 nM | 557 nM | – | –
AUCAGCUCGUCAGGAUAUACGUCACUGCGUCAGCAGUGUGGUAAGACCACAUGAGGAUCACCCAUGUAGAAGGGACGAGCUGAU | 7.94 nM | 24.5 nM | – | –
AAUAACAGAGGAUAUACUGUUUUAUGUGUUUAUUGUUUUGAACAUGAGGAUCACCCAUGUAGAAGGCUGAAUGA | 26.1 nM | 26.2 nM | – | –
UUACUCAUGUAAGGAUAUGCAGCUGAAACGGCUGCAGAAGGUACUAUAAUACAUGAGGAUCACCCAUGUAAAAUAAAUAAAGUU | – | – | 24.1 nM | 14.6 nM
UUAAUUAAUUAAUUCGUCAAUUACAUGAGGAUCACCCAUGUAUAGGAUAUGCAGUGGAAUACACUGCAGAAGGAUACAAAGACG | 18.3 nM | 21.4 nM | – | –
UGAGCCUCGUGAGGAUAUACAUGAGGAUCACCCAUGUAAUAAAGUGAACGGAGGAAGCUCCGAAUGUAGAAGGCACGAGGCUCA | 60.1 nM | 372 nM | – | –
CUUUUGUGAGGAUAUCAGUAGUAUAUAAAUAAAAUUACUACUGAGAAGGCACAUGAGGAUCACCCAUGUUCCUC | 39.2 nM | 164 nM | – | –
CAGCGAUAGCUGAACAAUCUAUCUGAGGAUAUUCAGAAUAAACAUGAGGAUCACCCAUGUAAUUGGGAGAAGGCAGAUAGAUUG | – | – | 9.19 nM | 5.48 nM
UAAAUCUUGUAAGGAUAUACACGAGAUUCAAGUGUAGAAGGUACUUACAUGAGGAUCACCCAUGUAUACAUGGAUAUUAGAUAU | – | – | 142 nM | 38.9 nM
GGUACCAUCACAGGAUAUGCUUUCCUUUGGGAAGCAGAAGGGUGUAACAUGAGGAUCACCCAUGUGGUGCCCGGGCGUGAGCCC | – | – | 120 nM | 15.9 nM
CCACGUCCCAUUAACAUGAGGAUCACCCAUGUCAAAAGACAUGAGGAUAUGCAUCCUAAUUGGAUGCAGAAGGCAUGGACGUGG | – | – | 814 nM | 87.1 nM
UUGUAGUACGUAGGAUAUCAUUGAGGGUCACCCUGAGAAGGACGUGAGGACAUGAGGAUCACCCAUGUGGAUCACCCAUGUCAU | 282 nM | 549 nM | – | –
GGUACUCAAAGAGUACUUGGUCGAACAUGAGGAUCACCCAUGUAGGAUAUGUAAAGCAAGAAGUAACAGAAGGACAUGUGCAGC | 13.1 nM | 17.1 nM | – | –
GGUCCAUCAUGAGGAUAUGGCACCUUAUUGGUGCCAGAAGGCAUGUCUAUUGACAUGAGGAUCACCCAUGUAUUAAUUUGGACC | – | – | 1040 nM | 80.7 nM
CGUGCUAUGUAGAAGGCAGAUCUGAUUCAGAUCUGAGGAUAUACAUGAGGAUCACCCAUGUUAUGCACCAGCACGAGAGUGCAA | 6.31 nM | 10.5 nM | – | –
GCAUGGUAUGAGAAGGCAUAAUUUAUCUAACAACAUGAUUACAUGAGGAUCACCCAUGUUUCCAAUGAGGAUAUCAUACCGUGC | 7.83 nM | 7.12 nM | – | –
AUCAUUCGUGUAGGAUAUGCGUCAGAAACUGAUGCAGAAGGACAUGAGGAUCACCCAUGUCUUUCUCGAGCUGUAGCUCGAGGA | 21.3 nM | 145 nM | – | –
UUGUUUCGUCAUUAACAUGAGGAUCACCCAUGUAAAGAACCAGAGGAUAUGCAUGUUUGAUUGUAGCAGAAGGCUGAUUGUUGU | – | – | 35.8 nM | 33.4 nM
GGGUACAUCGGAGGAUAUCAUGUAAAUACAUGAGGAUCACCCAUGUCGAUGGAGACAUCGGAGCUUGAGAAGGCCGAUGUACCG | – | – | 36.2 nM | 6.49 nM

Sequence | apparent Kd [1] | apparent Kd [2] | apparent Kd [3] | apparent Kd [4]
UCAUAUAUACAAGGAUAUCAAUGAUUUAUAGAUCCUACAUGAGGAUCACCCAUGUUUUUAUAUUUUGAGAAGGUGUAAUGUCUU | – | – | 218 nM | 254 nM
GGCUGGCAGCUAGGAUAUGGGCGGUCACAUGAGGAUCACCCAUGUCAACAUCAAAACCAGAUUAACCAGAAGGAGCUGCGGGCU | – | – | 51.8 nM | 796 nM
UUAACAUGAGGAUCACCCAUGUAUAGAUUGUUUAUUAGAAGUGAGGAUAUAUAUAAAAUUAGGUAGUAGAAGGCACUGGGUUUU | – | – | 30.5 nM | 31.9 nM
GUAACGCUUGACAUGAGGAUCACCCAUGUUAGAUUGUUAUGUCAGGAUAUAGUCUAGAAACUAGACUAGAAGGGAUAUGUUACU | – | – | 69.6 nM | 29.4 nM
UGUGUCUGUAGAGGAUAUCCGGGCGUUCGGCUAGGAGAAGGCUGCAACACAUGAGGAUCACCCAUGUAGGUUGUGUCUCUCUAC | 5.05 nM | 8.48 nM | – | –
CAUUAAUUAAUUAUAGUAUUUAUACAGGAUAUGUAACAUGAGGAUCACCCAUGUAUACAUGGGAAACAGAAGGGUAUUUAUAGA | 32 nM | 28.8 nM | – | –
AAAAAACAUGAGGAUCACCCAUGUAAGGAUAUGCAAAAAAAAAAAAAAAAAAAAAAAAGCAGAAGGUACAAAAA | 34.2 nM | 62 nM | – | –
GGAUCUAUGUAGAAGGCUGUCUUAAAAUAGGACAGAGGAUAUACAUGAGGAUCACCCAUGUACUCCUUUAAAAGGAUCCAAAUA | 5.77 nM | 11 nM | – | –
GUAGUGUAUGUAGGAUAUGUGAAGCAAAGCUUCACAGAAGGACAUGAGGAUCACCCAUGUAUUGCAGCCUGCAAUCAGGCUGCU | 41 nM | 144 nM | – | –
CCAUCGAGUGUGAGGAUAUGCUGGUCCAUAGAUCAGCAGAAGGCACAUGAGGAUCACCCAUGUGGAGACGGUGG | 41.7 nM | 332 nM | – | –
ACAGCGGCAGGAUAUGCAUGCUCCGACUUAUGCCUACAAAGACAUGAGGAUCACCCAUGUAGAAGGGCCAGCGG | 13.8 nM | 15.2 nM | – | –
ACUCGACAUGAGGAUCACCCAUGUGAGGAUAUCGUUAUUUACUUUGUUUAUAGUAUCUCGAGAAGGCACAUUUG | 18.1 nM | 54.6 nM | – | –
AGAUAGUUAUAACGCCAUCCCUACAUGAGGAUCACCCAUGUGCAGGAUAUAGGCUUGAAGCAAACCUAGAAGGGCACAGGUUGA | 15.8 nM | 35.9 nM | – | –
ACCACGUUAGCGAUAUGAUCGAGAGAUCAUGUCGCUAUAUUUAGAAGGACAUGAGGAUCACCCAUGUAGGAUAUGGGUCGUGGA | – | – | 36.3 nM | 9.03 nM
GGAUAGGACAGAGGAUAUACGUGCUAGAGAUACUAGCAAAAUUUCGUCACAUGAGGAUCACCCAUGUAGAAGGCUGUCCUAUCG | 5.02 nM | 7.65 nM | – | –
AACGCACGAGAUGGCUGGGAUACUAAGGAUAUGACAUGAGGAUCACCCAUGUACGCGAUCCAUGGUCAGAAGGUAGUAAUUCGC | 37 nM | 91.2 nM | – | –
UAUUUAAUCAUAGGAUAUAGUGUGAAAUUUGGACUAGAAGGAUGUAACAUGAGGAUCACCCAUGUGGUAAGUGGGACACAUUGA | – | – | 107 nM | 130 nM
GUGCGAGCCACAGGAUAUCUACAAAUUUACUGUAGAGAAGGGUGACCUCGUGCACCACAUGAGGAUCACCCAUGUAACUAGGCG | – | – | 26.3 nM | 53 nM
AUUGACUGAGGAUAUUGUACUGCUGACAUGAGGAUCACCCAUGUAUGCUAACUCGGCCGUCGAGAAGGCAGUCAUG | 29.2 nM | 17.3 nM | – | –
CUAAAACAUGAGGAUCACCCAUGUCAACAAAGUCGAGGAUAUGGGCAAAUAAAAUAAGAACCAGAAGGCGAAUAAC | – | – | 409 nM | 36.2 nM
CGCAUCUCCUCAAUUCCUUCACAUGAGGAUCACCCAUGUAGGGAGGAUAUGCAAGCCUAUUGGCGGCAGAAGGCCCUGCAAUGG | 72.9 nM | 67.4 nM | – | –
GACUGCUGAGGAUAUACAUGAGGAUCACCCAUGUGCUUCAGUAUCGAAAGAUGCAUGGGUAGAAGGUGGUAGUC | 70.6 nM | 54.4 nM | – | –
UUCCUGUCAGGAUAUGACUAGAUGCACGAAAGUGUGUUUACUUAGAAGGGACAUGAGGAUCACCCAUGUAGUCC | 35.9 nM | 33.3 nM | – | –
UUGCGCUGUCGAGAGGAUAUGCGGUGUUGGACAUGAGGAUCACCCAUGUUAGCGAUAGCUUUACGGUAGAAGGCUCUUCAGCUGC | – | – | 138 nM | 56.9 nM

— the EternaBench riboswitch data
